Test results taken from ChEMBL document CHEMBL1124476, “1-(2-aminoethyl)-6-aryl-4H- [1,2,4]triazolo[4,3-a][1,4]benzodiazepines with diuretic and natriuretic activity” (J Med Chem, 1989).

Columns and labels:
[1] = Diuretic activity at 40 mg/kg (screening dose-55.2 umol/kg) in […] in a one stage experiment; T/C = urine vol of treated rats / urine vol of control rats; format: functional
Summary of the method: (§1)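 40 mg/kg given by gavage in 25 mL/kg 0.9% saline with 0.5% (carboxymethyl)cellulose. Four rats per agent, two per metabolism cage; 20 controls; 5 h urine. T/C = treated/control urine volume. Stage-1 T/C of 1.66 or more leads to stage 2; product T/C1·T/C2 of 3.34 or more counts as active.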

[2] = Diuretic activity at 40 mg/kg (screening dose-55.2 umol/kg) in […] in a two stage experiment; T/C1.2 = urine vol of treated rats / urine vol of control rats; format: functional; summary of the method: as §1
[3] = species: Rattus norvegicus; experiment: […]; format: ADME, organism-based, Urine; parameters: dose 10 mg/kg, route oral; details: in vivo, po, 10 mg/kg
Summary of the method: (§2)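 Male Sprague-Dawley rats, about 160 g, fasted 24 h and water withheld 1 1/2 h beforehand; food and water withheld during the test. Dosing by gavage with 25 mL/kg 0.9% saline containing 0.5% (carboxymethyl)cellulose, agent dissolved or suspended. Three cages of two rats each per dose, held in metabolism cages. Urine collected over 5 h. Volume given in mL, Na+ in mequiv. Significance versus control at P < 0.05.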

[4] = species: Rattus norvegicus; experiment: […]; format: ADME, organism-based, Urine; parameters: dose 100 mg/kg, route oral; details: in vivo, po, 100 mg/kg; summary of the method: as §2
[5] = species: Rattus norvegicus; experiment: […]; format: ADME, organism-based, Urine; parameters: dose 3 mg/kg, route oral; details: in vivo, po, 3 mg/kg; summary of the method: as §2
[6] = species: Rattus norvegicus; experiment: […]; format: ADME, organism-based, Urine; parameters: dose 0.3 mg/kg, route oral; details: in vivo, po, 0.3 mg/kg
Summary of the method: (§3)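 Dose-response test in male Sprague-Dawley rats of about 160 g, fasted 24 h, with water withheld 1½ h before and during the test. Each rat got a single gavage of 25 mL/kg 0.9% saline with 0.5% carboxymethylcellulose carrying the agent (0.3–100 mg/kg range). Rats were housed two per metabolism cage, and urine was collected for 5 h. Mean urine volume (mL) was compared with controls (P < 0.05).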

[7] = species: Rattus norvegicus; experiment: […]; format: ADME, organism-based, Urine; parameters: dose 1 mg/kg, route oral; details: in vivo, po, 1 mg/kg; summary of the method: as §3
[8] = system: Rattus norvegicus; experiment: Mean excretion of potassium in conscious rats at a dose of 10 mg/kg given orally; format: ADME, organism-based; parameters: dose 10 mg/kg, route oral; details: in vivo, po
Summary of the method: (§4)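 Secondary dose-response in male Sprague-Dawley rats (~160 g), fasted and hydrated as in the primary screen. Oral gavage at 0.3-100 mg/kg in 25 mL/kg saline/0.5% CMC, three cages of two rats per dose. Urine collected 5 h; Na, K, Cl, HCO3 measured. Values are mean excretion (mequiv), compared with controls at P < 0.05.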

[9] = system: Rattus norvegicus; experiment: Mean excretion of potassium in conscious rats at a dose of 100 mg/kg given orally; format: ADME, organism-based; parameters: dose 100 mg/kg, route oral; details: in vivo, po; summary of the method: as §4
[10] = system: Rattus norvegicus; experiment: Mean excretion of potassium in conscious rats at a dose of 3.0 mg/kg given orally; format: ADME, organism-based; parameters: dose 3 mg/kg, route oral; details: in vivo, po; summary of the method: as §4
[11] = system: Rattus norvegicus; experiment: Mean excretion of potassium in conscious rats at a dose of 30 mg/kg given orally; format: ADME, organism-based; parameters: dose 30 mg/kg, route oral; details: in vivo, po; summary of the method: as §4
[12] = system: Rattus norvegicus; experiment: Mean excretion of sodium in conscious rats at a dose of 0.3 mg/kg given orally; format: ADME, organism-based; parameters: dose 0.3 mg/kg, route oral; details: in vivo, po; summary of the method: as §2
[13] = system: Rattus norvegicus; experiment: Mean excretion of […] in conscious rats at a dose of 1.0 mg/kg given orally; format: ADME, organism-based; parameters: dose 1 mg/kg, route oral; details: in vivo, po; summary of the method: as §2
[14] = system: Rattus norvegicus; experiment: Mean excretion of sodium in conscious rats at a dose of 10 mg/kg given orally; format: ADME, organism-based; parameters: dose 10 mg/kg, route oral; details: in vivo, po; summary of the method: as §2
[15] = system: Rattus norvegicus; experiment: Mean excretion of sodium in conscious rats at a dose of 100 mg/kg given orally; format: ADME, organism-based; parameters: dose 100 mg/kg, route oral; details: in vivo, po; summary of the method: as §2
[16] = system: Rattus norvegicus; experiment: Mean excretion of sodium in conscious rats at a dose of 3.0 mg/kg given orally; format: ADME, organism-based; parameters: dose 3 mg/kg, route oral; details: in vivo, po; summary of the method: as §2
[17] = system: Rattus norvegicus; experiment: Mean excretion of sodium in conscious rats at a dose of 30 mg/kg given orally; format: ADME, organism-based; parameters: dose 30 mg/kg, route oral; details: in vivo, po; summary of the method: as §2
[18] = system: Rattus norvegicus; experiment: Mean excretion of chloride in conscious rats at a dose of 1.0 mg/kg given orally; format: ADME, organism-based; parameters: dose 1 mg/kg, route oral; details: in vivo, po; summary of the method: as §4
[19] = system: Rattus norvegicus; experiment: Mean excretion of chloride in conscious rats at a dose of 10 mg/kg given orally; format: ADME, organism-based; parameters: dose 10 mg/kg, route oral; details: in vivo, po; summary of the method: as §4
[20] = system: Rattus norvegicus; experiment: Mean excretion of chloride in conscious rats at a dose of 100 mg/kg given orally; format: ADME, organism-based; parameters: dose 100 mg/kg, route oral; details: in vivo, po; summary of the method: as §4
[21] = system: Rattus norvegicus; experiment: Mean excretion of chloride in conscious rats at a dose of 30 mg/kg given orally; format: ADME, organism-based; parameters: dose 30 mg/kg, route oral; details: in vivo, po; summary of the method: as §4
[22] = system: Rattus norvegicus; experiment: Mean excretion of chloride in conscious rats at a dose of 3.0 mg/kg given orally; format: ADME, organism-based; parameters: dose 3 mg/kg, route oral; details: in vivo, po; summary of the method: as §4
[23] = system: Rattus norvegicus; experiment: Mean excretion of Cl- in conscious rats at a dose of 0.3 mg/kg given orally; format: ADME, organism-based, Urine; parameters: dose 0.3 mg/kg, route oral; details: in vivo, po; summary of the method: as §3
[24] = system: Rattus norvegicus; experiment: Mean excretion of potassium in conscious rats at a dose of 1.0 mg/kg given orally; format: ADME, organism-based; parameters: dose 1 mg/kg, route oral; details: in vivo, po; summary of the method: as §4
[25] = system: Rattus norvegicus; experiment: Mean excretion of potassium in conscious rats at a dose of 0.3 mg/kg given orally; format: ADME, organism-based; parameters: dose 0.3 mg/kg, route oral; details: in vivo, po; summary of the method: as §4
[26] = Diuretic activity at 40 mg/kg (screening dose-73.8 umol/kg) in […] in a two stage experiment; T/C1.2 = urine vol of treated rats / urine vol of control rats; format: functional; summary of the method: as §1
[27] = Diuretic activity at 40 mg/kg (screening dose-73.8 umol/kg) in […] in a one stage experiment; T/C = urine vol of treated rats / urine vol of control rats; format: functional; summary of the method: as §1
[28] = species: Rattus norvegicus; experiment: […]; format: ADME, organism-based, Urine; parameters: dose 30 mg/kg, route oral; details: in vivo, po, 30 mg/kg; summary of the method: as §2
[29] = system: Canis familiaris; experiment: Effect of compound on urinary volume after infusion with 10 mg/kg/hr fose into renal artery of anesthetized dogs; format: ADME, organism-based, Canis lupus familiaris, Urine; details: dog, in vivo
Summary of the method: (§5)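 Anesthetized dogs; drug added to saline pumped at 0.3 mL/min through a needle into one renal artery, contralateral kidney as control. 10 mg/kg per h, with 30-60 min stabilization first. Urine volume and GFR (inulin clearance) taken before and after infusion; means ± SEM in mL/min, N = 5, P < 0.05.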

[30] = system: Canis familiaris; experiment: Effect of compound on urinary volume before infusion with 10 mg/kg/hr fose into renal artery of anesthetized dogs; format: ADME, organism-based, Canis lupus familiaris, Urine; details: dog, in vivo; summary of the method: as §5
[31] = system: Canis familiaris; experiment: Effect of compound on glomerular filtration rate after infusion with 10 mg/kg/hr fose into renal artery of anesthetized dogs; format: ADME, organism-based, Canis lupus familiaris; details: dog, in vivo; summary of the method: as §5
[32] = system: Canis familiaris; experiment: Effect of compound on glomerular filtration rate before infusion with 10 mg/kg/hr fose into renal artery of anesthetized dogs; format: ADME, organism-based, Canis lupus familiaris; details: dog, in vivo; summary of the method: as §5
[33] = Diuretic activity at 40 mg/kg (screening dose-90.5 umol/kg) in […] in a two stage experiment; T/C1.2 = urine vol of treated rats / urine vol of control rats; format: functional; summary of the method: as §1
[34] = Diuretic activity at 40 mg/kg (screening dose-90.5 umol/kg) in […] in a one stage experiment; T/C = urine vol of treated rats / urine vol of control rats; format: functional; summary of the method: as §1
[35] = Diuretic activity at 40 mg/kg (screening dose-68.7 umol/kg) in […] in a one stage experiment; T/C = urine vol of treated rats / urine vol of control rats; format: functional; summary of the method: as §1
[36] = Diuretic activity at 40 mg/kg (screening dose-68.7 umol/kg) in […] in a two stage experiment; T/C1.2 = urine vol of treated rats / urine vol of control rats; format: functional; summary of the method: as §1

Row | SMILES | Mean urine volume [3] | Mean urine volume [4] | Mean urine volume [5] | Mean urine volume [6] | Mean urine volume [7] | Mean excretion of K+ [8] | Mean excretion of K+ [9] | Mean excretion of K+ [10] | Mean excretion of K+ [11] | Mean excretion of Na+ [12] | Mean excretion of Na+ [13] | Mean excretion of Na+ [14] | Mean excretion of Na+ [15] | Mean excretion of Na+ [16] | Mean excretion of Na+ [17] | Mean excretion of Cl- [18] | Mean excretion of Cl- [19] | Mean excretion of Cl- [20] | Mean excretion of Cl- [21] | Mean excretion of Cl- [22] | other results
1 | CN(C)CCc1nnc2n1-c1ccc(Cl)cc1C(c1ccccc1)=NC2 |  |  |  |  |  |  |  |  |  |  |  |  |  |  |  |  |  |  |  |  | T/C 1 [1]: 1.66; T/C 1.2 [2]: 3.04
2 | I.NCC(c1ccccc1)c1nnc2n1-c1ccc(Cl)cc1C(c1ccccc1)=NC2 (centres undefined) | 6.21 mL | 8.43 mL | 3.92 mL | 4.34 mL | 4.45 mL | 0.27 m equiv | 0.27 m equiv | 0.22 m equiv | 0.28 m equiv | 0.77 m equiv | 0.76 m equiv | 1.08 m equiv | 1.63 m equiv | 0.69 m equiv | 2.01 m equiv | 0.79 m equiv | 1.09 m equiv | 1.57 m equiv | 1.72 m equiv | 0.73 m equiv | Mean excretion of Cl- [23]: 0.81 m equiv; Mean excretion of K+ [24]: 0.32 m equiv; Mean excretion of K+ [25]: 0.28 m equiv; T/C 1.2 [26]: 5.92; T/C 1 [27]: 2.53; Mean urine volume [28]: 10.47 mL
3 | CN(C)CC(c1ccccc1)c1nnc2n1-c1ccc(Cl)cc1C(c1ccccc1)=NC2 (centres undefined) | 6.7 mL | 9.54 mL | 5.36 mL | 4.15 mL | 4.47 mL | 0.22 m equiv | 0.27 m equiv | 0.22 m equiv | 0.27 m equiv | 0.74 m equiv | 0.81 m equiv | 1.15 m equiv | 1.51 m equiv | 0.82 m equiv | 1.8 m equiv | 0.81 m equiv | 1.16 m equiv | 1.26 m equiv | 1.72 m equiv | 0.89 m equiv | Urinary volume [29]: 0.9 mL/min; Urinary volume [30]: 0.2 mL/min; Mean excretion of Cl- [23]: 0.73 m equiv; Mean excretion of K+ [24]: 0.25 m equiv; GFR [31]: 18 mL/min; GFR [32]: 23 mL/min; Mean excretion of K+ [25]: 0.25 m equiv; T/C 1.2 [33]: 5.27; T/C 1 [34]: 2.1; Mean urine volume [28]: 12 mL
4 | CN(C)CCc1nnc2n1-c1ccc(Br)cc1C(c1ccccc1)=NC2 | 5.9 mL | 13 mL | 5.97 mL | 3.99 mL | 4.38 mL | 0.21 m equiv | 0.27 m equiv | 0.23 m equiv | 0.16 m equiv | 0.66 m equiv | 0.65 m equiv | 0.68 m equiv | 1.57 m equiv | 0.78 m equiv | 1 m equiv | 0.65 m equiv | 0.74 m equiv | 1.42 m equiv | 0.94 m equiv | 0.82 m equiv | Mean excretion of Cl- [23]: 0.66 m equiv; Mean excretion of K+ [24]: 0.23 m equiv; Mean excretion of K+ [25]: 0.25 m equiv; T/C 1 [35]: 2.98; T/C 1.2 [36]: 7.84; Mean urine volume [28]: 8.44 mL
